Assays:
[1] = Antiproliferative activity against human Molt4/C8 cells after 72 hrs by coulter counting analysis; format: functional, cell-based; conditions: MOLT-4, 72 h
How it was run: (§1)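 Cells exposed to a range of concentrations in RPMI 1640 at 37°C for 72 h. Surviving cells counted by Coulter counter. IC50 taken from concentration-response curves, mean ± SD of at least three independent experiments.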

[2] = tested on: CCRF-CEM; experiment: Antiproliferative activity against human CEM cells after 72 hrs by coulter counting analysis; format: functional, cell-based; how it was run: as §1
[3] = tested on: HeLa; experiment: Antiproliferative activity against human HeLa cells after 72 hrs by coulter counting analysis; format: functional, cell-based; how it was run: as §1
[4] = tested on: L1210; experiment: Antiproliferative activity against mouse L1210 cells after 72 hrs by coulter counting analysis; format: functional, cell-based; conditions: L1210, 72 h
[5] = Cytotoxicity against human NCI60 cells assessed as inhibition of tumor growth after 24 hrs; format: functional, cell-based; conditions: NCI60, 24 h
[6] = tested on: COLO 205; experiment: Cytotoxicity against human COLO205 cells assessed as inhibition of tumor growth after 24 hrs; format: functional, cell-based; conditions: COLO 205, 24 h
[7] = tested on: HCC 2998; experiment: Cytotoxicity against human HCC2998 cells assessed as inhibition of tumor growth after 24 hrs; format: functional, cell-based; conditions: HCC 2998, 24 h
[8] = tested on: KM12; experiment: Cytotoxicity against human KM12 cells assessed as inhibition of tumor growth after 24 hrs; format: functional, cell-based; conditions: KM12, 24 h
[9] = tested on: SW-620; experiment: Cytotoxicity against human SW620 cells assessed as inhibition of tumor growth after 24 hrs; format: functional, cell-based; conditions: SW-620, 24 h
[10] = tested on: HL-60(TB); experiment: Antileukemic activity against human HL-60(TB) cells assessed as inhibition of tumor growth after 24 hrs; format: functional, cell-based; conditions: HL-60, 24 h
[11] = tested on: K562; experiment: Antileukemic activity against human K562 cells assessed as inhibition of tumor growth after 24 hrs; format: functional, cell-based; conditions: K562, 24 h
[12] = Antileukemic activity against human RPMI8226 cells assessed as inhibition of tumor growth after 24 hrs; format: functional, cell-based; conditions: rpmi-8226
[13] = tested on: SR; experiment: Antileukemic activity against human SR cells assessed as inhibition of tumor growth after 24 hrs; format: functional, cell-based
[14] = Cytotoxicity against human SupT1 cells assessed as dead cells at 1 uM after 24 hrs; format: functional, SUP-T1
How it was run: (§2)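 Dienones added as DMSO solutions to cells in RPMI medium and incubated 24 h at 37°C. Cytotoxicity was scored as cell-membrane disruption by propidium iodide staining and expressed as percentage of dead cells, averaged over three independent experiments.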

[15] = Cytotoxicity against human HuT-102 cells assessed as dead cells at 1 uM after 24 hrs; format: functional; how it was run: as §2
[16] = Cytotoxicity against human MOLT3 cells assessed as dead cells at 1 uM after 24 hrs; format: functional, MOLT-3; how it was run: as §2
[17] = tested on: EL4; experiment: Cytotoxicity against mouse EL4 cells assessed as dead cells at 1 uM after 24 hrs; format: functional; how it was run: as §2
[18] = Cytotoxicity against human NALM6 cells assessed as dead cells at 1 uM after 24 hrs; format: functional, NALM-6; how it was run: as §2
[19] = tested on: Raji; experiment: Cytotoxicity against human Raji cells assessed as dead cells at 1 uM after 24 hrs; format: functional; how it was run: as §2
[20] = tested on: Ramos; experiment: Cytotoxicity against human Ramos cells assessed as dead cells at 1 uM after 24 hrs; format: functional; how it was run: as §2
[21] = tested on: BJAB; experiment: Cytotoxicity against human BJAB cells assessed as dead cells at 1 uM after 24 hrs; format: functional; how it was run: as §2
[22] = tested on: YT; experiment: Cytotoxicity against human YT cells assessed as dead cells at 1 uM after 24 hrs; format: functional; how it was run: as §2
[23] = tested on: MCF7; experiment: Cytotoxicity against human MCF7 cells assessed as dead cells at 1 uM after 24 hrs; format: functional; how it was run: as §2
[24] = Cytotoxicity against human MDA231 cells assessed as dead cells at 1 uM after 24 hrs; format: functional, MDA-MB-231; how it was run: as §2
[25] = tested on: HCC70; experiment: Cytotoxicity against human HCC70 cells assessed as dead cells at 1 uM after 24 hrs; format: functional; how it was run: as §2
[26] = Cytotoxicity against human MCF10A cells assessed as dead cells at 1 uM after 24 hrs; format: cell-based; conditions: mcf-10a
How it was run: (§3)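 Compounds added from DMSO solutions to cells in medium (RPMI; DMEM for Hs-27 fibroblasts) and incubated 24 h at 37°C. Membrane disruption scored by propidium iodide uptake. Result is percentage of dead cells, average of three independent experiments.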

[27] = tested on: DU-145; experiment: Cytotoxicity against human DU145 cells assessed as dead cells at 1 uM after 24 hrs; format: functional; how it was run: as §2
[28] = Cytotoxicity against human 22Rvl cells assessed as dead cells at 1 uM after 24 hrs; format: functional; how it was run: as §2
[29] = tested on: LAPC4; experiment: Cytotoxicity against human LAPC4 cells assessed as dead cells at 1 uM after 24 hrs; format: functional; how it was run: as §2
[30] = tested on: HS27; experiment: Cytotoxicity against human HS27 cells assessed as dead cells at 1 uM after 24 hrs; format: cell-based; conditions: hs27, 24 h; how it was run: as §3
[31] = tested on: Jurkat; experiment: Cytotoxicity against human Jurkat cells assessed as dead cells at 1 uM after 24 hrs; format: functional; how it was run: as §2
[32] = tested on: CCRF-CEM; experiment: Cytotoxicity against human CEM cells assessed as dead cells at 1 uM after 24 hrs; format: functional; how it was run: as §2
[33] = Cytotoxicity against human HCT15 cells assessed as inhibition of tumor growth after 24 hrs; format: functional, cell-based; conditions: HCT-15, 24 h

Row | SMILES | IC50 [1] | IC50 [2] | IC50 [3] | IC50 [4] | Activity [14] | Activity [15] | Activity [16] | Activity [17] | Activity [18] | Activity [19] | Activity [20] | Activity [21] | Activity [22] | Activity [23] | Activity [24] | Activity [25] | Activity [26] | Activity [28] | Activity [29] | Activity [30] | further results
1 | N[C@@H](Cc1ccc(N(CCCl)CCCl)cc1)C(=O)O [MELPHALAN] | 2.81 µM | 1.44 µM | 1.7 µM | 4.85 µM |  |  |  |  |  |  |  |  |  |  |  |  |  |  |  |  | IC50 [5]: 19.1 µM; IC50 [6]: 32.4 µM; IC50 [7]: 52.5 µM; IC50 [8]: 57.5 µM; IC50 [9]: 26.9 µM; IC50 [10]: 0.38 µM; IC50 [11]: 195 µM; IC50 [12]: 28.2 µM; IC50 [13]: 3.24 µM
2 | O=C1/C(=C\c2ccc(F)cc2)CN(C(=O)CC(=O)N2C/C(=C\c3ccc(F)cc3)C(=O)/C(=C/c3ccc(F)cc3)C2)C/C1=C\c1ccc(F)cc1 | 1.58 µM | 2.75 µM | 5.61 µM | 11 µM | 24.9% | 58.5% | 2.6% | 47.7% | 51.9% | 35.3% | 78.6% | 61.2% | 19.2% | 0.2% | 0.4% | 3.1% | 7% | 18.8% | 11.1% | 0.3% | Activity [27]: 38.4%; Activity [31]: 87.1%; Activity [32]: 92.4%
3 | O=C1/C(=C\c2ccccc2)CN(CCCN2C/C(=C\c3ccccc3)C(=O)/C(=C/c3ccccc3)C2)C/C1=C\c1ccccc1 | 1.45 µM | 2.52 µM | 5.54 µM | 2.98 µM | 21.2% | 10% | 27.4% | 65.3% | 49.2% | 31.9% | 82.1% | 39.4% | 6.6% | 43.5% | 20.1% | 4.3% | 19.4% | 1.7% | 5.7% | 2.9% | IC50 [5]: 0.19 µM; IC50 [6]: 0.19 µM; IC50 [7]: 0.18 µM; IC50 [33]: 0.2 µM; IC50 [8]: 0.16 µM; IC50 [9]: 0.06 µM; IC50 [10]: 0.25 µM; IC50 [11]: 0.04 µM; IC50 [12]: 0.04 µM; IC50 [13]: 0.04 µM; Activity [31]: 76.3%; Activity [32]: 64.5%
4 | COc1cc(/C=C/C(=O)CC(=O)/C=C/c2ccc(O)c(OC)c2)ccc1O [CURCUMIN] | 6.46 µM | 8.16 µM | 21.2 µM | 15.1 µM |  |  |  |  |  |  |  |  |  |  |  |  |  |  |  |  | 
5 | COc1ccc(/C=C2\CN(C(=O)C(=O)N3C/C(=C\c4ccc(OC)cc4)C(=O)/C(=C/c4ccc(OC)cc4)C3)C/C(=C\c3ccc(OC)cc3)C2=O)cc1 | 33.1 µM | 95.1 µM | 59.9 µM | 202 µM | 15.2% | 6.7% | 49.6% | 71.7% | 62.6% | 69.1% | 53.7% | 45.8% | 5.8% | 16.2% | 0.6% | 14.7% | 9.9% | 0% | 1.9% | 0.6% | Activity [27]: 11.4%; Activity [31]: 72%; Activity [32]: 71.9%
6 | COc1ccc(/C=C2/CN(C(=O)CC(=O)N3C/C(=C\c4ccc(OC)cc4)C(=O)/C(=C/c4ccc(OC)cc4)C3)C/C(=C\c3ccc(OC)cc3)C2=O)cc1 | 449 µM | 369 µM | 219 µM | > 500 µM |  |  |  |  |  |  |  |  |  |  |  |  |  |  |  |  | 
7 | CN(C)c1ccc(/C=C2\CN(C(=O)C(=O)N3C/C(=C\c4ccc(N(C)C)cc4)C(=O)/C(=C/c4ccc(N(C)C)cc4)C3)C/C(=C\c3ccc(N(C)C)cc3)C2=O)cc1 | 437 µM | 276 µM | > 500 µM | 297 µM |  |  |  |  |  |  |  |  |  |  |  |  |  |  |  |  | 

Source: ChEMBL document CHEMBL3352437, “Novel 3,5-bis(arylidene)-4-oxo-1-piperidinyl dimers: structure-activity relationships and potent antileukemic and antilymphoma cytotoxicity” (Eur J Med Chem, 2014)
